Laboratory results from ChEMBL document CHEMBL3739414, “Synthesis and biological evaluation of methylated scutellarein analogs based on metabolic mechanism of scutellarin in vivo” (Eur J Med Chem, 2015).
≈ marks a conversion by molar mass, not a printed value.

Legend:
[1] = system: Plasma; experiment: Antithrombotic activity in New Zealand white rabbit platelet-poor plasma assessed as increase of thrombin time at 100 uM after 3 mins (reference value: 20.25 +/- 1.02 seconds); assay type: functional, Oryctolagus cuniculus
In short: (§1)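 Citrated blood (3.8% citrate, 1:9) spun 3000 rpm for 10 min to give platelet-poor plasma. Compounds dissolved in 80% ethanol at 100 μM. Kit assays run on a coagulometer at 37 °C with 3 min incubations. TT: plasma, then thrombin plus sample. PT: plasma, then thromboplastin plus sample. APTT: sample, plasma and activator. FIB: plasma, FIB reagent and sample. Mean ± S.D., n = 4.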

[2] = system: Plasma; experiment: Antithrombotic activity in New Zealand white rabbit platelet-poor plasma assessed as increase of activated partial thromboplastin time at 100 uM after 3 mins (reference value: 30.58 +/- 1.55 seconds); assay type: functional, Oryctolagus cuniculus; in short: as §1
[3] = Antioxidant activity assessed as DPPH radical scavenging activity after 30 mins; assay type: physicochemical
In short: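 Sample in DMSO at 5–500 μM mixed 1:1 with 0.2 mM DPPH in ethanol; DMSO control. Reaction 30 min at 25 °C, absorbance at 517 nm. Scavenging % = [1 − (A1 − A2)/A0] × 100, with a no-DPPH sample blank. IC50 = concentration giving 50% loss of DPPH radical.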

[4] = Antioxidant activity in rat PC12 cells assessed as inhibition of H2O2-induced cytotoxicity at 50 uM after 4 hrs by MTT assay; assay type: functional; conditions: PC-12, 4 h
In short: (§2)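 PC12 cells seeded at 5×10^4 cells/ml and cultured 24 h at 37 °C, 5% CO2. The model group got 400 µM H2O2 for 1 h before drug at 25 or 50 µM; the control group got serum-free DMEM. Five wells per group. MTT 4 h at 37 °C, formazan dissolved in DMSO, absorbance read at 517 nm; inhibiting rate of H2O2 cytotoxicity calculated from absorbance.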

[5] = N-octanol/0.15 M NaHCO3 partition coefficient, log P of the compound after 5 hrs by spectrophotometric analysis; assay type: physicochemical
In short: (§3)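 Shake-flask method. Stock (10 µg/ml) diluted into buffer (0.1 mol/L HCl, 0.15 mol/L NaCl or 0.15 mol/L NaHCO3) and mixed with an equal volume of mutually saturated n-octanol, protected from light. Vortexed 3 min, then shaken 5 h at 25 °C. Both phases read at 334 nm; logP = log([C]octanol/[C]aqueous).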

[6] = Antioxidant activity in rat PC12 cells assessed as inhibition of H2O2-induced cytotoxicity at 25 uM after 4 hrs by MTT assay; assay type: functional; conditions: PC-12, 4 h; in short: as §2
[7] = system: Plasma; experiment: Antithrombotic activity in New Zealand white rabbit platelet-poor plasma assessed as increase of prothrombin time at 100 uM after 3 mins (reference value: 4.99 +/- 0.18 seconds); assay type: functional, Oryctolagus cuniculus; in short: as §1
[8] = system: Plasma; experiment: Antithrombotic activity in New Zealand white rabbit platelet-poor plasma assessed as reduction of fibrinogen at 100 uM after 3 mins (reference value: 7.02+/- 0.16 g/L)
[9] = N-octanol/0.1 M HCl partition coefficient, log P of the compound after 5 hrs by spectrophotometric analysis; assay type: physicochemical; in short: as §3
[10] = N-octanol/0.15 M NaCl partition coefficient, log P of the compound after 5 hrs by spectrophotometric analysis; assay type: physicochemical; in short: as §3
[11] = Aqueous solubility of the compound in water after 1 hr by UV-vis spectrophotometer analysis; assay type: physicochemical
In short: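 Standard curves from methanol solutions at 0.1–10 µg/ml, UV read at 334 nm. Compound (150 µg) dissolved in 10 ml water by ultrasound for 1 h at room temperature, left 30 min, centrifuged. Supernatant measured by UV scan and solubility read from the standard curve.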

Row | Compound | TT [1] [s] | APTT [2] [s] | IC50 [3] [µM] | inhibition at 50 µM [4] [%] | logP at 5 h [5] | inhibition at 25 µM [6] [%] | PT [7] [s] | Activity [8] [g/L] | logP at 5 h [9] | logP at 5 h [10] | solubility at 1 h [11] [µg/mL]
1 | COc1cc2oc(-c3ccc(O)cc3)cc(=O)c2c(O)c1O | 25.48 | 34.49 | 30.2 | 82.3 | 1.03 | 56.2 | 6.55 | 5.74 | 1.59 | 1.54 | 4.56 (≈ 15.2 µM)
2 | COc1c(O)c(O)cc2oc(-c3ccc(O)cc3)cc(=O)c12 | 22.6 | 30.53 | 28.9 | 81.4 | 0.892 | 54.4 | 6.65 | 5.58 | 1.55 | 1.47 | 5.72 (≈ 19 µM)
3 | COc1ccc(-c2cc(=O)c3c(O)c(O)c(O)cc3o2)cc1 | 24.98 | 31.53 | 25.3 | 89.4 | 0.785 | 63.3 | 6.4 | 5.67 | 1.65 | 1.41 | 6.31 (≈ 21 µM)
4 | COc1cc2oc(-c3ccc(O)cc3)cc(=O)c2c(O)c1OC [CIRSIMARITIN] | 25.1 | 39.42 | 190 | 76.1 | 1.81 | 52.2 | 6.95 | 5.65 | 2.19 | 2.14 | 1.53 (≈ 4.87 µM)
5 | COc1c(O)cc2oc(-c3ccc(O)cc3)cc(=O)c2c1O [HISPIDULIN] | 25.96 | 33.1 | 23.7 | 88 | 1.02 | 62.4 | 6.25 | 5.38 | 1.77 | 1.68 | 4.27 (≈ 14.2 µM)
6 | COc1ccc(-c2cc(=O)c3c(O)c(O)c(OC)cc3o2)cc1 [LADANEIN] | 23.33 | 38.28 | 159 | 74.3 | 1.4 | 48.2 | 6.93 | 5.94 | 1.94 | 1.79 | 3.2 (≈ 10.2 µM)
7 | COc1ccc(-c2cc(=O)c3c(O)c(OC)c(O)cc3o2)cc1 [PECTOLINARIGENIN] | 27.45 | 30.48 | 170 | 68.1 | 1.86 | 44.2 | 6.53 | 5.92 | 2.14 | 2.09 | 1.36 (≈ 4.33 µM)
8 | COc1ccc(-c2cc(=O)c3c(O)c(OC)c(OC)cc3o2)cc1 [SALVIGENIN] | 29.03 | 36 | 463 | 20.4 | 2.27 | 11.1 | 6.75 | 5.96 | 2.64 | 2.55 | 0.31 (≈ 0.944 µM)
9 | O=c1cc(-c2ccc(O)cc2)oc2cc(O)c(O)c(O)c12 [SCUTELLAREIN] | 24.4 | 36.65 | 22.6 | 91.2 | 0.48 | 64.6 | 5.93 | 6.84 | 0.892 | 0.772 | –
10 | O=C(O)[C@H]1O[C@@H](Oc2cc3oc(-c4ccc(O)cc4)cc(=O)c3c(O)c2O)[C@H](O)[C@@H](O)[C@@H]1O [SCUTELLARIN] | 23.08 | 34.18 | 27.9 | 79.2 | -0.0513 | 53.1 | 6.28 | 6.13 | 0.592 | 0.365 | –
